Experimental data taken from ChEMBL document CHEMBL4130626, “α-Arylidene Diacylglycerol-Lactones (DAG-Lactones) as Selective Ras Guanine-Releasing Protein 3 (RasGRP3) Ligands” (J Med Chem, 2018).

Tests used:
Format in all cases: cell-based
[1] = target: Protein kinase C delta type (Homo sapiens, UniProt Q05655); assay: Activation of PKCdelta (unknown origin) expressed in HEK293 cells harboring GFP-tagged RasGRP3 assessed as phosphorylation at ser299 residues after 30 mins by immunoblot method
Outline: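 Cells are GFP-RasGRP3-transfected HEK293, grown in EMEM + 10% FBS. Exposed 30 min at 37 °C, 5% CO2, to half-log concentrations up to 10 µM, 1000 nM PMA or DMSO. Lysed in RIPA with protease and phosphatase inhibitors. 50 µg protein run on 10% SDS-PAGE and blotted for phospho-PKCδ S299; anti-GFP used as loading control. Signal normalised to 1000 nM PMA. EC50 is the mean of n = 3.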

[2] = target: T1, Ras guanyl-releasing protein 3 (Homo sapiens, UniProt Q8IV61); assay: Activation of GFP-tagged RasGRP3 (unknown origin) expressed in HEK293 cells after 30 mins by immunoblot method
T1 sequence (Q8IV61 whole entry): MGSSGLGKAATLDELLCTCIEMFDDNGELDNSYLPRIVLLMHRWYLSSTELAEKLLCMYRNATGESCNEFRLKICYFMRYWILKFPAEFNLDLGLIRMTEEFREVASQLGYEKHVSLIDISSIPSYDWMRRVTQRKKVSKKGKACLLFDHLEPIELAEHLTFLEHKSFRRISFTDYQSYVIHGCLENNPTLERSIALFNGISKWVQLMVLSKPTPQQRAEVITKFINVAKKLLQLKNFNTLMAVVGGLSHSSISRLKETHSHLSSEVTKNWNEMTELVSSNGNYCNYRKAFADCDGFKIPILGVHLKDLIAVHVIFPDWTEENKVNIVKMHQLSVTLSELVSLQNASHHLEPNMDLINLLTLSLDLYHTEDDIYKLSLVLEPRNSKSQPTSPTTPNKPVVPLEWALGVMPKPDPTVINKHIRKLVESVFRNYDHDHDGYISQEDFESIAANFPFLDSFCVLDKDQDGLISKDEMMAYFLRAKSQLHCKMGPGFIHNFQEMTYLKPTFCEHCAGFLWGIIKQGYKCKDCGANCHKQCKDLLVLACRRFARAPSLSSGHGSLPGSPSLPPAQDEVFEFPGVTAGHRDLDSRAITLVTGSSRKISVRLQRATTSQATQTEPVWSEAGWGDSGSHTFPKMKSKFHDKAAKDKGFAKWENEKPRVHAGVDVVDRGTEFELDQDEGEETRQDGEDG
Outline: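 HEK293 cells grown in EMEM + 10% FBS, transfected after 48 h with GFP-RasGRP3 (Lipofectamine Plus). Treated 30 min at 37 °C, 5% CO2, with half-log increasing concentrations up to 10 µM, 1000 nM PMA or DMSO. Active Ras pulled down from lysates on Raf1-RBD agarose (60 min, 4 °C), immunoblotted with anti-Pan-Ras. Band intensity normalised to 1000 nM PMA. EC50 is the mean of n = 3.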

Homo sapiens = organism: Homo sapiens; assay: Selectivity ratio of EC50 for PKCdelta (unknown origin) expressed in HEK293 cells harboring GFP-tagged RasGRP3 to EC50 for GFP-tagged RasGRP3 (unknown origin) expressed in HEK293 cells
Outline: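 One EC50 comes from PKCδ S299 phosphorylation on immunoblot, the other from Ras-GTP pulled down on Raf1-RBD. Both signals normalised to 1000 nM PMA. EC50s above 10 µM are extrapolated.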

Protein kinase C delta type, sequence (Q05655 whole entry): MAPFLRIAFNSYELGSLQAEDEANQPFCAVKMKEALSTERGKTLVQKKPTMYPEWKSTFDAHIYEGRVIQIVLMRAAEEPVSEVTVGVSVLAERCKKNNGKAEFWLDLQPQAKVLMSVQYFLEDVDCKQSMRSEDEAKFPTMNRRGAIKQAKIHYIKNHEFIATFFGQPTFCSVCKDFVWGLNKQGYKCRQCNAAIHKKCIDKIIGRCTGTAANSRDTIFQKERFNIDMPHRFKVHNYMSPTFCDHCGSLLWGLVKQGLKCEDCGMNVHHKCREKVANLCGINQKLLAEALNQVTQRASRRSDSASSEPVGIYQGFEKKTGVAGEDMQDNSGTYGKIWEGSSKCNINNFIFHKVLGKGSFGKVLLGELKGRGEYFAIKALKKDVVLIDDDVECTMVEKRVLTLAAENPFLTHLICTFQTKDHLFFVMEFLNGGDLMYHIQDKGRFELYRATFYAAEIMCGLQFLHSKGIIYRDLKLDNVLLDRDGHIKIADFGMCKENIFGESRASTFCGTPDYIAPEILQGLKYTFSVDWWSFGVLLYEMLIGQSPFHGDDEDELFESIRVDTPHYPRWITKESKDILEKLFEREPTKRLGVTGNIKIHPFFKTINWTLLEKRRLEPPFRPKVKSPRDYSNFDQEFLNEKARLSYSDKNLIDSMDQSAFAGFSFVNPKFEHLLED

`CCCCCCCCCCCCCC(=O)O[C@@H]1[C@@H](C)[C@@]2(O)[C@@H](C=C(CO)C[C@]3(O)C(=O)C(C)=C[C@@H]23)[C@@H]2C(C)(C)[C@]12OC(C)=O` [PHORBOL MYRISTATE ACETATE] showed an EC50 [1] of 290 nM, an EC50 [2] of 82 nM and a Ratio EC50 (Homo sapiens) of 3.5.
